# Screening data deposited in PubChem by Sanford-Burnham Center for Chemical Genomics.
# TIM10 inh = inhibits growth of TIM10 yeast strain | 1.4% of 330,000 active | inhibition, % at 10 µM | S. cerevisiae TIM10 strain growth, BacTiter-Glo luminescence, 24 h;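 active means inhibition of 40% or more at the single tested concentration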;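 further: wild-type TIM10 isogenic control strain grown at permissive 25 °C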
# tim10-1 inh = inhibits growth of tim10-1 mutant yeast. S. cerevisiae tim10-1 ts strain growth, BacTiter-Glo, 24 h. 2.2% of 330,000 active. AID 463190. inhibition, % at 20 µM;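 active means inhibition of at least 40%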;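 further: mutant grown at 25 °C; 0% = DMSO wells with yeast and 100% = wells holding no yeast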
# tim23-1 inh = inhibits growth of tim23-1 mutant yeast; S. cerevisiae tim23-1 growth, BacTiter-Glo luminescence, 24 h; inhibition, % at 20 µM; 1.3% of 330,000 active; AID 463212;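 active means growth inhibition of the mutant yeast at or above 50%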;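 further: temperature-sensitive mutant grown at 25 °C; plate controls were DMSO-treated mutant yeast for no effect and medium wells lacking yeast for full effect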
# UPR XBP1 act = adaptive UPR (XBP1) activation; CHO-XBP1 luciferase reporter, IRE1-XBP1 UPR activation, luminescence; percent of tunicamycin response, DMSO as zero; activation, % at 20 µM; 0.33% of 330,000 active; AID 463104;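 active means versus positive control, 20 µM dose yields 30% or more activation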;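 further: 100% = tunicamycin at 10 µg/mL and 0% = DMSO only wells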
#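 Material: IRE1-XBP1 luciferase reporter CHO line / Quantity: one thousand reporter cells per well / Buffer or medium: F12 with 10% serum / Compound: 20 µM single concentration, DMSO 1% / Times: 6 h treatment, 37 °C / Detection: Steady-Glo luciferase glow luminescence, 10 min after reagent addition / Benchmarks: tunicamycin high, DMSO low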
# UPR CHOP act = apoptotic UPR (CHOP) activation. CHO-CHOP luciferase reporter, luminescence; percent of tunicamycin response over DMSO baseline. activation, % at 10 µM. 0.34% of 330,000 active. AID 449763;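 active means at 10 µM dose, activation of 40% or more, normalized to positive control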;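 further: 100% = tunicamycin at 10 µg/mL and 0% = DMSO alone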
#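 Material: CHO-CHOP cells, stable luciferase reporter of PERK-eIF2a-CHOP signalling; quantity: 500 reporter cells seeded per well; buffer or medium: F12 medium containing 10% fetal bovine serum; compound: one dose, 10 µM in 0.5% DMSO; incubation: 6 h compound treatment, 37 °C; measured by: Steady-Glo luciferase luminescence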
# tim10 confirm = confirmation of TIM10 yeast growth inhibitors; shares compounds with TIM10 inh; S. cerevisiae tim10 strain growth, BacTiter-Glo luminescence, 24 h; inhibition, % at 10 µM; 63% of 4,600 active;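 active means inhibition of yeast growth at or above a set limit in either of two replicates at 10 µM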;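 further: this counterscreen used the strain with wild-type TIM10; 0% = yeast with DMSO and 100% = medium wells lacking yeast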
# The depositor's hits bear a star; . = not tested or not shown. Most compounds without a hit are left out; they make up all but 3.9% or so of the library.
SMILES,TIM10 inh,tim10-1 inh,tim23-1 inh,UPR XBP1 act,UPR CHOP act,tim10 confirm
CCCNC(=O)c1ccc2c(c1)ncn2-c1cc(C)cc(C)c1,41.9*,27.1,37.7,-0.6,-0.2,21.6
Cc1ccc(N=Cc2cc(Cc3ccccc3Cl)cc([N+](=O)[O-])c2O)c(O)c1,52.4*,36.2,39.9,7.0,-0.6,34.2*
CCCc1ccc(Oc2cn[nH]c2-c2ccc(O)c(C)c2O)cc1,71.4*,-191.1,-276.8,4.2,3.0,70.8*
COc1ccc(CNC(=S)N/N=C/c2ccc(OC)c(OC)c2)cc1,40.2*,20.2,7.4,-2.2,-3.5,23.0
COc1ccc(Br)cc1CNC(=O)Nc1cccs1,50.8*,29.3,13.2,0.3,-1.3,38.6*
Cc1cc(NC(=O)c2ccccc2)sc1C,51.9*,37.6,44.0,1.0,5.2,42.3*
c1ccc(-c2sc3ccccc3c2-c2ccc(OCCN3CCCCC3)cc2)cc1,-1.2,2.5,-10.0,-1.3,-0.2,.
CCOC(=O)c1cnc2c(ccc3ccccc32)c1NCCO,61.3*,38.0,48.7,5.3,-0.5,69.0*
COc1ccc(C(=O)COc2cccc(NC(=O)c3ccco3)c2)cc1,37.5,24.0,33.3,1.6,0.4,.
Cc1[nH]c2ccccc2c1C(C#N)(C#N)C1C(=O)c2ccccc2C1=O,63.3*,0.7,35.6,-2.7,5.6,78.2*
CCOC(=O)c1cccc(NC(=O)c2ccco2)c1,45.8*,29.4,45.2,-0.1,1.9,26.5
CCN(CC)c1ccc(/C=N/NC(=S)NCc2ccccc2)cc1,44.2*,34.4,4.9,0.1,1.3,-0.8
S=c1[nH]nc(-c2ccco2)n1Cc1ccccc1,13.2,31.2,21.7,0.8,0.8,.
CCCc1cc(C(=O)N2CCN(c3ccccc3C)CC2)cs1,40.0*,32.2,34.3,-1.4,0.0,35.9*
O=C1/C(=C\c2cccnc2)CCc2ccccc21,44.1*,39.6,39.8,-5.1,-1.5,40.3*
COc1ccc(/C=C/C(=O)NCC(=O)N=Nc2c(O)[nH]c3ccc([N+](=O)[O-])cc23)cc1,0.3,-39.8,-15.9,16.2,1.1,.
Cc1cc(C)c2c(n1)sc1c(N3CCCCC3)ncnc12,15.5,20.2,30.5,15.1,2.0,.
O=S(=O)(c1ccc(NC(=S)NN=C2CCCCC2)cc1)N1CCOCC1,9.6,18.8,10.2,1.1,-1.0,.
Cc1cc(OC(C)C(=O)NCC2CCCO2)cc(C)c1Cl (centres undefined),-8.4,-11.0,-0.8,-1.6,0.1,.
COc1ccc(CNC(=O)CSc2cccc3cccnc23)cc1,50.9*,13.7,-0.4,-2.0,-0.6,11.9
CC(C)(C)C1CCC(CN2C(Nc3ccccc3)=NC[C@@H]2Cc2ccccc2)CC1 (some centres undefined),48.9*,25.3,47.4,13.0,-1.8,52.9*
COc1ccc(N2C(=O)CSC2c2ccc3c(c2)OCO3)c(OC)c1 (centres undefined),41.0*,39.8,21.5,0.5,-0.2,26.8
CC(=O)Nc1ccc(NC(=O)CSc2nc(C)nc3sc(C)c(C)c23)cc1,8.7,-11.2,-22.2,0.7,0.0,.
COc1ccccc1N1CCN(C(=O)c2ccc3nc(-c4ccco4)c(-c4ccco4)nc3c2)CC1,41.4*,25.8,20.2,5.1,2.5,14.9
Cc1ccc(CNC(=S)NC2CCC(C(C)(C)C)CC2)cc1 (centres undefined),41.7*,35.9,42.6,-1.1,2.1,18.1
SMILES,TIM10 inh,tim10-1 inh,tim23-1 inh,UPR XBP1 act,UPR CHOP act,tim10 confirm
Cc1ccn2c(c1)nc(=O)c1cc(S(=O)(=O)N3CCOCC3)ccc12,2.3,-6.2,-11.7,-5.0,0.6,.
S=c1[nH]c(-c2ccccc2)cn1-c1ccccc1,46.3*,36.2,46.2,-2.5,1.6,48.9*
Cc1ccc(-n2nc3c(N4CCC(C(=O)NCc5ccccc5C)CC4)nnc(C)c3c2C)cc1,10.9,8.3,3.2,16.4,0.0,.
COc1cccc(C(=O)NC(=S)Nc2ccccc2N2CCCCC2)c1,40.8*,28.4,29.4,-2.2,-0.7,25.8
Cc1ccc(S(=O)(=O)N2CCN(C(=O)CN3C(=O)c4ccc([N+](=O)[O-])cc4C3=O)CC2)cc1C,-4.1,-2.0,-1.2,-0.5,1.3,.
Cc1cccc(NC(=O)c2ccc([N+](=O)[O-])o2)n1,59.8*,5.2,-18.5,2.8,-1.4,-26.1
CSc1ccccc1OCc1cc(C(=O)N2CCSCC2)no1,8.5,14.5,17.2,0.7,7.0,.
Cc1cc(C(=O)CN2C(=O)C3CC=CCC3C2=O)c(C)n1-c1ccccc1 (centres undefined),43.0*,26.4,39.0,-2.2,-1.0,7.2
FC(F)(F)c1nnc(Nc2ccc(Cl)cc2)s1,-8.8,26.2,19.7,2.1,0.0,.
CC(C)N(Cc1nccn1C)C(=O)c1cc(COc2ccc(-n3cncn3)cc2)on1,-11.1,13.0,4.9,-2.7,-1.0,.
CN1CCN(c2ccccc2NC(=O)c2cccc([N+](=O)[O-])c2)CC1,6.2,9.7,-11.6,-3.2,0.1,.
COCc1ccc(-c2c(-c3ccsc3)sc3ccccc23)cc1,-2.6,0.1,2.7,-0.9,0.4,.
Cc1ccc(Cl)cc1N(Cc1ccc(C(=O)NCc2cccnc2)cc1)S(=O)(=O)c1ccccc1,24.1,24.7,21.8,-2.0,-0.3,.
COc1ccc(CNC(=O)N2CCN(C(=O)c3ccccc3)CC2)cc1,-8.6,-16.3,-1.6,4.9,1.5,.
Clc1ccc(Cn2ccc(-c3ccc4c(c3)OCO4)n2)cc1Cl,40.1*,25.9,24.9,1.1,2.9,40.0*
CC(=O)C1=C(C)Nc2ncnn2C1c1ccccc1F (centres undefined),96.5*,1.9,1.1,-2.2,4.1,8.1
Cc1ccc(N2C(=O)c3ccccc3C2C(=O)c2ccc(C)c(C)c2O)cc1 (centres undefined),11.6,20.6,41.3,0.4,2.5,.
COc1ccc(Oc2nnnn2-c2ccccc2)cc1,16.0,20.2,9.2,2.5,2.0,.
N#Cc1ccccc1OCC(=O)NCC(c1ccc(F)cc1)N1CCOCC1 (centres undefined),5.6,7.8,8.4,-0.8,-1.0,.
CC1CN(c2nc3ccccn3c(=O)c2C=O)CC(C)O1 (centres undefined),11.8,-7.0,3.8,-0.5,2.0,.
COc1ccc(N2CCN(CCCNC(=O)Cn3c(=O)c4cccn4c4ccccc43)CC2)cc1,45.8*,3.9,1.0,-1.2,-0.5,8.6
COc1ccc(C(=O)/C=C/C(=O)N(Cc2ccccc2)C(C(=O)NC2CCCCC2)c2ccncc2)c(O)c1 (centres undefined),22.7,18.2,34.0,-1.7,0.3,.
